In brackets after ≈: the same amount, converted by molar mass.
What was measured:
Staphylococcus aureus [1] = assay: Antimicrobial activity against Panton-valentine leucocidin-positive community-acquired methicillin-resistant Staphylococcus aureus N4042228 infected in human THP-1 cells assessed as change in bacterial count after 24 hrs at pH 5.5; format: functional, organism-based; conditions: N4042228, THP-1, 24 h
Method in brief: (§1)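 THP-1 human macrophages infected with S. aureus (postphagocytosis inoculum 1.5 × 10^6 to 3.0 × 10^6 CFU/mg cell protein), then incubated 24 h with increasing extracellular antibiotic concentrations. Change in log10 CFU/mg cell protein from the postphagocytosis inoculum, n = 3. Hill function fitted on log-transformed data. Low-concentration value (E0) and high-concentration value (Emax) are extrapolated. Where a pH is given, concentrations are expressed as multiples of the broth MIC at that pH.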

Staphylococcus aureus [2] = assay: Antimicrobial activity against hospital-acquired methicillin-resistant Staphylococcus aureus […] infected in human THP-1 cells assessed as change in bacterial count after 24 hrs at pH 7.4; format: functional, organism-based; conditions: THP-1, 24 h
Method in brief: (§2)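 THP-1 macrophages infected as described previously, with a postphagocytosis inoculum of 1.5 × 10⁶ to 3.0 × 10⁶ CFU/mg cell protein. Cells were exposed 24 h to increasing extracellular antibiotic concentrations. Response is the change in log10 CFU/mg protein from the inoculum (n = 3), fitted to a Hill function. E0 and Emax were extrapolated to infinitely low and high concentrations. EC50 and static concentration (graphical interpolation) are expressed as multiples of the broth MIC at pH 5.5 or 7.4.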

Staphylococcus aureus [3] = assay: Antimicrobial activity against Panton-valentine leucocidin-positive community-acquired methicillin-resistant Staphylococcus aureus N4090440 infected in human THP-1 cells assessed as bacterial count per mg of cell protein at high extracellular compound concentration after 24 hrs; format: functional; method in brief: as §1
Staphylococcus aureus [4] = assay: Bacteriostatic activity against methicillin-susceptible Staphylococcus aureus ATCC 11632 infected in human THP-1 cells assessed as change in bacterial count after 24 hrs at pH 5.5; format: functional
Method in brief: (§3)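 Human THP-1 macrophage-like cells were infected with S. aureus to a postphagocytosis inoculum of 1.5 × 10^6 to 3.0 × 10^6 CFU/mg cell protein. Cells were then exposed 24 h to increasing extracellular antibiotic concentrations. Response was the log10 CFU change per mg protein from the postphagocytosis inoculum, n = 3. A Hill function was fitted on log-transformed axes. E0 and Emax were extrapolated to infinitely low and high concentrations. Cs was read by graphical interpolation. Concentrations were expressed as multiples of the broth MIC at pH 5.5 or pH 7.4.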

Staphylococcus aureus [5] = assay: Antimicrobial activity against methicillin-susceptible Staphylococcus aureus ATCC 11632 infected in human THP-1 cells assessed as bacterial count per mg of cell protein at high extracellular compound concentration after 24 hrs; format: functional; method in brief: as §2
Staphylococcus aureus [6] = assay: Antimicrobial activity against Panton-valentine leucocidin-positive community-acquired methicillin-resistant Staphylococcus aureus isolate MEH2225605 infected in human THP-1 cells assessed as bacterial count per mg of cell protein at high extracellular compound concentration after 24 hrs at pH 5.5; format: functional; method in brief: as §1
Staphylococcus aureus [7] = assay: Bacteriostatic activity against methicillin-susceptible Staphylococcus aureus […] infected in human THP-1 cells assessed as change in bacterial count after 24 hrs at pH 5.5; format: functional; method in brief: as §3
Staphylococcus aureus [8] = assay: Antimicrobial activity against hospital-acquired vancomycin-intermediate Staphylococcus aureus NRS126 infected in human THP-1 cells assessed as bacterial count per mg of cell protein at low extracellular compound concentration after 24 hrs at pH 5.5; format: functional; method in brief: as §2
Staphylococcus aureus [9] = assay: Antimicrobial activity against hospital-acquired methicillin-resistant Staphylococcus aureus ATCC 33592 infected in human THP-1 cells assessed as change in bacterial count after 24 hrs at pH 5.5; format: functional, organism-based; conditions: ATCC 33592, THP-1, 24 h; method in brief: as §2
Staphylococcus aureus [10] = assay: Antimicrobial activity against Panton-valentine leucocidin-positive community-acquired methicillin-resistant Staphylococcus aureus N4090440 infected in human THP-1 cells assessed as bacterial count per mg of cell protein at high extracellular compound concentration after 24 hrs at pH 5.5; format: functional; method in brief: as §1
Staphylococcus aureus [11] = assay: Antimicrobial activity against Panton-valentine leucocidin-positive community-acquired methicillin-resistant Staphylococcus aureus STA 228 infected in human THP-1 cells assessed as bacterial count per mg of cell protein at low extracellular compound concentration after 24 hrs; format: functional; method in brief: as §1
Staphylococcus aureus [12] = assay: Antimicrobial activity against hospital-acquired vancomycin-resistant Staphylococcus aureus VRS1 infected in human THP-1 cells assessed as change in bacterial count after 24 hrs at pH 5.5; format: functional, cell-based; conditions: VRS1, THP-1, 24 h; method in brief: as §2
Staphylococcus aureus [13] = assay: Antimicrobial activity against hospital-acquired vancomycin-intermediate Staphylococcus aureus NRS126 infected in human THP-1 cells assessed as change in bacterial count after 24 hrs at pH 5.5; format: functional, organism-based; conditions: NRS126, THP-1, 24 h; method in brief: as §2
Staphylococcus aureus [14] = assay: Antimicrobial activity against Panton-valentine leucocidin-positive community-acquired methicillin-resistant Staphylococcus aureus STA 44 infected in human THP-1 cells assessed as change in bacterial count after 24 hrs at pH 7.4; format: functional, organism-based; conditions: STA 44, THP-1, 24 h; method in brief: as §1
Staphylococcus aureus [15] = assay: Antimicrobial activity against methicillin-susceptible Staphylococcus aureus NRS52 infected in human THP-1 cells assessed as bacterial count per mg of cell protein at low extracellular compound concentration after 24 hrs; format: functional; method in brief: as §3
Staphylococcus aureus [16] = assay: Antimicrobial activity against hospital-acquired vancomycin-intermediate Staphylococcus aureus NRS126 infected in human THP-1 cells assessed as change in bacterial count after 24 hrs; format: functional, organism-based; conditions: NRS126, THP-1, 24 h; method in brief: as §2
Staphylococcus aureus [17] = assay: Bacteriostatic activity against methicillin-susceptible Staphylococcus aureus ATCC 11632 infected in human THP-1 cells assessed as change in bacterial count after 24 hrs at pH 7.4; format: functional; method in brief: as §3
Staphylococcus aureus [18] = assay: Antimicrobial activity against hospital-acquired vancomycin-intermediate Staphylococcus aureus NRS126 infected in human THP-1 cells assessed as change in bacterial count after 24 hrs at pH 7.4; format: functional, organism-based; conditions: NRS126, THP-1, 24 h; method in brief: as §2
Staphylococcus aureus [19] = assay: Antimicrobial activity against hospital-acquired methicillin-resistant Staphylococcus aureus ATCC 33592 infected in human THP-1 cells assessed as bacterial count per mg of cell protein at low extracellular compound concentration after 24 hrs; format: functional; method in brief: as §2
Staphylococcus aureus [20] = assay: Ratio of MIC for hospital-acquired methicillin-resistant Staphylococcus aureus ATCC 33591 by microdilution method at pH 7.4 to ratio of MIC for hospital-acquired methicillin-resistant Staphylococcus aureus ATCC 33591 by microdilution method at pH 5.5; format: functional
Method in brief: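 MICs were determined by broth microdilution at pH 7.4 and pH 5.5. Broth was adjusted before inoculation, and pH was confirmed maintained (±0.1 unit) at the end.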

Staphylococcus aureus [21] = assay: Antimicrobial activity against Panton-valentine leucocidin-positive community-acquired methicillin-resistant Staphylococcus aureus STA 44 infected in human THP-1 cells assessed as bacterial count per mg of cell protein at low extracellular compound concentration after 24 hrs; format: functional; method in brief: as §1
Staphylococcus aureus [22] = assay: Antimicrobial activity against Panton-valentine leucocidin-positive community-acquired methicillin-resistant Staphylococcus aureus isolate MEH2225605 infected in human THP-1 cells assessed as change in bacterial count after 24 hrs at pH 7.4; format: functional, organism-based; conditions: isolate MEH2225605, THP-1, 24 h; method in brief: as §1
Staphylococcus aureus [23] = assay: Antimicrobial activity against methicillin-susceptible Staphylococcus aureus NRS52 infected in human THP-1 cells assessed as change in bacterial count after 24 hrs; format: functional, organism-based; conditions: NRS52, THP-1, 24 h; method in brief: as §2
Staphylococcus aureus [24] = assay: Antimicrobial activity against methicillin-susceptible Staphylococcus aureus NRS52 infected in human THP-1 cells assessed as bacterial count per mg of cell protein at high extracellular compound concentration after 24 hrs; format: functional; method in brief: as §2

Molecule `Nc1nc(/C(=N/O)C(=O)N[C@@H]2C(=O)N3C(C(=O)O)=C(/C=C4\CCN([C@@H]5CCNC5)C4=O)CS[C@H]23)ns1` [CEFTOBIPROLE] has an EC50 (Staphylococcus aureus [1]) of 0.54 × MIC, an EC50 (Staphylococcus aureus [2]) of 0.28 ×MIC and a log10cfu (Staphylococcus aureus [3]) of -1.05. For the same molecule, the Activity (Staphylococcus aureus [4]) was 1.19 × MIC, the log10cfu (Staphylococcus aureus [5]) was -0.95 and the log10cfu (Staphylococcus aureus [6]) was -1.02. It also gave an Activity (Staphylococcus aureus [7]) of 1.19 × MIC, a log10cfu (Staphylococcus aureus [8]) of 2.63 and an EC50 (Staphylococcus aureus [9]) of 0.77 ×MIC. For the same molecule, the log10cfu (Staphylococcus aureus [10]) was -1.02, the log10cfu (Staphylococcus aureus [11]) was 2.87 and the EC50 (Staphylococcus aureus [12]) was 0.77 × MIC. The EC50 (Staphylococcus aureus [13]) was 0.77 × MIC, the EC50 (Staphylococcus aureus [14]) was 0.33 ×MIC and the log10cfu (Staphylococcus aureus [15]) was 2.89. It also gave an EC50 (Staphylococcus aureus [16]) of 0.23 µg/mL (≈ 0.43 µM), an Activity (Staphylococcus aureus [17]) of 0.6 × MIC and an EC50 (Staphylococcus aureus [18]) of 0.28 ×MIC. The log10cfu (Staphylococcus aureus [19]) was 2.58, the “fold change (FC)” value (Staphylococcus aureus [20]) was 4 and the log10cfu (Staphylococcus aureus [21]) was 2.82. For the same molecule, the EC50 (Staphylococcus aureus [22]) was 0.33 ×MIC, the EC50 (Staphylococcus aureus [23]) was 0.19 µg/mL (≈ 0.355 µM) and the log10cfu (Staphylococcus aureus [24]) was -1.01.
